# Laboratory results reported in ChEMBL document CHEMBL1156631 (J Med Chem, 2008).
# Target: T1, Cannabinoid receptor 1 (Homo sapiens, UniProt P21554)
# Assay: Agonist activity at human CB1 receptor expressed in Sf9 cells by GTP-europium binding assay
# Settings: not given
# How it was run: (§1)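 Membranes were from Sf9 insect cells cotransfected with CB1 or CB2 plus Gαi3 (Bmax 1.7 pmol/mL). Compound (0.01 nM–10 µM, 1% DMSO final) was added to buffer with Hepes, BSA, 10 mM MgCl2, 150 mM NaCl, 5 µM GDP, 10 nM GTP-europium, saponin and membranes (CB1 4.5 µg/well, CB2 14 µg/well). 100% efficacy was set by 3 µM reference agonist.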
# T1 sequence (P21554 whole entry): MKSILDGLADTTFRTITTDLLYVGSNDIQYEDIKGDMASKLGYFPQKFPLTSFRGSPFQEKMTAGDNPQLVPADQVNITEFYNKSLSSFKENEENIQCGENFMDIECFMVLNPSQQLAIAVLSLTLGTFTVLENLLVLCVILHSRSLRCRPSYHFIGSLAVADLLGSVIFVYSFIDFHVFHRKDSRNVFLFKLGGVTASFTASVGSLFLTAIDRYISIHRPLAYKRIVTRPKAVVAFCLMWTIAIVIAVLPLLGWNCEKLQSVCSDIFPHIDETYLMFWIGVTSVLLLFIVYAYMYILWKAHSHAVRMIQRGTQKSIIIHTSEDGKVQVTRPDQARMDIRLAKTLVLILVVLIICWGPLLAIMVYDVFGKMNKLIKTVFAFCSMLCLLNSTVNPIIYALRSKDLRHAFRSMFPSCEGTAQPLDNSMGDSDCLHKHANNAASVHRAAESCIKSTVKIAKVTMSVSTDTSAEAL
row,SMILES,EC50 [nM]
1,Fc1ccc(-c2noc(CCCNc3cnc4ccc(Cl)cc4c3)n2)c(Cl)c1,220
2,CC(C)(C)c1cc(NC(=O)CCc2nc(-c3ccc(F)cc3Cl)no2)no1,1600

# Target: T2, Cannabinoid receptor 2 (Homo sapiens, UniProt P34972)
# T2 sequence (P34972 whole entry): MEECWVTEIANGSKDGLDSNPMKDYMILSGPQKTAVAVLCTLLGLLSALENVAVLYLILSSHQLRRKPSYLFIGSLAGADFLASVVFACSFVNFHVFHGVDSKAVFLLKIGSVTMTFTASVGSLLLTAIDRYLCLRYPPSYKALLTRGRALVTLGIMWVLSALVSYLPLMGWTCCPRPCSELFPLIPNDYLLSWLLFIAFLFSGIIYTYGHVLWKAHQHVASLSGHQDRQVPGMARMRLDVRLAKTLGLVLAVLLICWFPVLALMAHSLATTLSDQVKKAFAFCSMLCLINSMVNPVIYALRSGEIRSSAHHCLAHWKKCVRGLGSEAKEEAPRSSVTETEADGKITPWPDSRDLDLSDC
# Assay: Agonist activity at human recombinant CB2 receptor expressed in Sf9 cells by GTP-europium binding assay
# Settings: not given
# How it was run: as §1
row,SMILES,EC50 [nM]
1,Fc1ccc(-c2noc(CCCNc3cnc4ccc(Cl)cc4c3)n2)c(Cl)c1,1.7
2,CC(C)(C)c1cc(NC(=O)CCc2nc(-c3ccc(F)cc3Cl)no2)no1,0.2

# Target: T1, Cannabinoid receptor 1
# Assay: Agonist activity at human recombinant CB1 receptor expressed in Sf9 cells by GTP-europium binding assay relative to CP-55940
# Settings: not given
# How it was run: as §1, with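 “µg/well). Incubation was 45 min at room temperature, then filtration and washing, with fluorescence read at 615 nm.” for “µg/well).”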
row,SMILES,Emax [%]
1,Fc1ccc(-c2noc(CCCNc3cnc4ccc(Cl)cc4c3)n2)c(Cl)c1,51
2,CC(C)(C)c1cc(NC(=O)CCc2nc(-c3ccc(F)cc3Cl)no2)no1,103

# Target: T2, Cannabinoid receptor 2
# Assay: Agonist activity at human recombinant CB2 receptor expressed in Sf9 cells by GTP-europium binding assay relative to CP-55940
# Settings: not given
# How it was run: as §1, with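 “µg/well). Incubation was 45 min at room temperature, then filtration and washing, with fluorescence read at 615 nm.” for “µg/well).”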
row,SMILES,Emax [%]
1,Fc1ccc(-c2noc(CCCNc3cnc4ccc(Cl)cc4c3)n2)c(Cl)c1,110
2,CC(C)(C)c1cc(NC(=O)CCc2nc(-c3ccc(F)cc3Cl)no2)no1,120

# Target: T1, Cannabinoid receptor 1
# Assay: Agonist activity at human recombinant CB1 receptor expressed in CHO-K1 cells assessed as inhibition of forskolin-stimulated intracellular cAMP level
# Type: functional, cell-based
# Settings: not given
# How it was run: (§2)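 CHO-K1 cells stably expressing human or rat CB1 or CB2 were used. Compounds were diluted from DMSO into HBSS/HEPES/BSA buffer containing 60 µM forskolin, then combined with 5000 cells/well plus Alexa647 anti-cAMP antibody, 1 h at room temperature. A biotinylated-cAMP detection mix was added for another 1 h.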
row,SMILES,EC50 [nM]
1,Fc1ccc(-c2noc(CCCNc3cnc4ccc(Cl)cc4c3)n2)c(Cl)c1,560
2,CC(C)(C)c1cc(NC(=O)CCc2nc(-c3ccc(F)cc3Cl)no2)no1,> 1000

# Target: T2, Cannabinoid receptor 2
# Assay: Agonist activity at human recombinant CB2 receptor expressed in CHO-K1 cells assessed as inhibition of forskolin-stimulated intracellular cAMP level
# Type: functional, cell-based
# Settings: not given
# How it was run: as §2
row,SMILES,EC50 [nM]
1,Fc1ccc(-c2noc(CCCNc3cnc4ccc(Cl)cc4c3)n2)c(Cl)c1,2.2
2,CC(C)(C)c1cc(NC(=O)CCc2nc(-c3ccc(F)cc3Cl)no2)no1,0.7

# Target: T1, Cannabinoid receptor 1
# Assay: Agonist activity at human recombinant CB1 receptor expressed in CHO-K1 cells assessed as inhibition of forskolin-stimulated intracellular cAMP level relative to CP-55940
# Type: functional, cell-based
# Settings: not given
# How it was run: as §2, with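 “h. Emission at 665 nm gave concentration-response curves and EC50; Emax is expressed as a percentage of the reference agonist maximum.” for “h.”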
row,SMILES,Emax [%]
1,Fc1ccc(-c2noc(CCCNc3cnc4ccc(Cl)cc4c3)n2)c(Cl)c1,88
2,CC(C)(C)c1cc(NC(=O)CCc2nc(-c3ccc(F)cc3Cl)no2)no1,48

# Target: T2, Cannabinoid receptor 2
# Assay: Agonist activity at human recombinant CB2 receptor expressed in CHO-K1 cells assessed as inhibition of forskolin-stimulated intracellular cAMP level relative to CP-55940
# Type: functional, cell-based
# Settings: not given
# How it was run: as §2, with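 “h. Emission at 665 nm gave concentration-response curves and EC50; Emax is expressed as a percentage of the reference agonist maximum.” for “h.”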
row,SMILES,Emax [%]
1,Fc1ccc(-c2noc(CCCNc3cnc4ccc(Cl)cc4c3)n2)c(Cl)c1,94
2,CC(C)(C)c1cc(NC(=O)CCc2nc(-c3ccc(F)cc3Cl)no2)no1,96

# Target: Cannabinoid receptor 1 (Rattus norvegicus, UniProt P20272)
# Sequence (P20272 whole entry): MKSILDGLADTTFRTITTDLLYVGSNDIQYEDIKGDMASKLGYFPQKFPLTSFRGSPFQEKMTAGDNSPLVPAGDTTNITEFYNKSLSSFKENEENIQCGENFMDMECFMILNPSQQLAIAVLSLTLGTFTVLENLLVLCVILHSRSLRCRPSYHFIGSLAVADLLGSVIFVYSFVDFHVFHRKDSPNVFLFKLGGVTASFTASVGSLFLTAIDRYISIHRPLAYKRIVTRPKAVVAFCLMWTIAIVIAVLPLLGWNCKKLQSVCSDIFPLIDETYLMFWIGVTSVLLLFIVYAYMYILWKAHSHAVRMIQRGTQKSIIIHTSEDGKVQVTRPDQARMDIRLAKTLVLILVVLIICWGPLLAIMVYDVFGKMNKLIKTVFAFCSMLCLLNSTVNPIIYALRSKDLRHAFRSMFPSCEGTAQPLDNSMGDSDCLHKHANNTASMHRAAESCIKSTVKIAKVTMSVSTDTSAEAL
# Assay: Agonist activity at rat recombinant CB1 receptor expressed in CHO-K1 cells assessed as inhibition of forskolin-stimulated intracellular cAMP level
# Type: functional, cell-based
# Settings: not given
# How it was run: as §2
row,SMILES,EC50 [nM]
1,Fc1ccc(-c2noc(CCCNc3cnc4ccc(Cl)cc4c3)n2)c(Cl)c1,77
2,CC(C)(C)c1cc(NC(=O)CCc2nc(-c3ccc(F)cc3Cl)no2)no1,170

# Target: T3, Cannabinoid receptor 2 (Rattus norvegicus, UniProt Q9QZN9)
# T3 sequence (Q9QZN9 whole entry): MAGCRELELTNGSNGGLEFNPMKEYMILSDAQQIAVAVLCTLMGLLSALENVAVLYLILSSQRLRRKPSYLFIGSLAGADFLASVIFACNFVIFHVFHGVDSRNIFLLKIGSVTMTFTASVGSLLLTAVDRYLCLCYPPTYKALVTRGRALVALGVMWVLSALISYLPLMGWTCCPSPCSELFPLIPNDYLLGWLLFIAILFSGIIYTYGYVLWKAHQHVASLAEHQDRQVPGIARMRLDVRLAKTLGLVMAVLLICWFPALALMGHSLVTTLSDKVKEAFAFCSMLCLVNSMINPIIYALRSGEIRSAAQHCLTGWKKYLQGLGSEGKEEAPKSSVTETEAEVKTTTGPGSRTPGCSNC
# Assay: Agonist activity at rat recombinant CB2 receptor expressed in CHO-K1 cells assessed as inhibition of forskolin-stimulated intracellular cAMP level
# Type: functional, cell-based
# Settings: not given
# How it was run: as §2, with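 “h. Emission at 665 nm gave concentration-response curves and EC50; Emax is expressed as a percentage of the reference agonist maximum.” for “h.”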
row,SMILES,EC50 [nM]
1,Fc1ccc(-c2noc(CCCNc3cnc4ccc(Cl)cc4c3)n2)c(Cl)c1,1.3
2,CC(C)(C)c1cc(NC(=O)CCc2nc(-c3ccc(F)cc3Cl)no2)no1,0.4

# Target: Cannabinoid receptor 1 (Rattus norvegicus) (UniProt P20272)
# Sequence (P20272 whole entry): as the sequence (P20272 whole entry) above
# Assay: Agonist activity at rat recombinant CB1 receptor expressed in CHO-K1 cells assessed as inhibition of forskolin-stimulated intracellular cAMP level relative to CP-55940
# Type: functional, cell-based
# Settings: not given
# How it was run: as §2, with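 “h. Emission at 665 nm gave concentration-response curves and EC50; Emax is expressed as a percentage of the reference agonist maximum.” for “h.”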
row,SMILES,Emax [%]
1,Fc1ccc(-c2noc(CCCNc3cnc4ccc(Cl)cc4c3)n2)c(Cl)c1,85
2,CC(C)(C)c1cc(NC(=O)CCc2nc(-c3ccc(F)cc3Cl)no2)no1,110

# Target: T4, Cannabinoid receptor 2 (Rattus norvegicus) (UniProt Q9QZN9)
# T4 sequence (whole entry): T3 sequence (Q9QZN9 whole entry)
# Assay: Agonist activity at rat recombinant CB2 receptor expressed in CHO-K1 cells assessed as inhibition of forskolin-stimulated intracellular cAMP level relative to CP-55940
# Type: functional, cell-based
# Settings: not given
# How it was run: as §2, with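 “h. Emission at 665 nm gave concentration-response curves and EC50; Emax is expressed as a percentage of the reference agonist maximum.” for “h.”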
row,SMILES,Emax [%]
1,Fc1ccc(-c2noc(CCCNc3cnc4ccc(Cl)cc4c3)n2)c(Cl)c1,90
2,CC(C)(C)c1cc(NC(=O)CCc2nc(-c3ccc(F)cc3Cl)no2)no1,100

# Target: T2, Cannabinoid receptor 2
# Assay: Binding affinity to CB2 receptor
# Settings: not given
row,SMILES,Ki [nM]
1,Cc1ccc2c(=O)c(C(=O)NC3CCCCC3)cn(Cc3ccc(F)cc3)c2n1,5.5

# Target: T1, Cannabinoid receptor 1
# Assay: Binding affinity to CB1 receptor
# Settings: not given
row,SMILES,Ki [nM]
1,Cc1ccc2c(=O)c(C(=O)NC3CCCCC3)cn(Cc3ccc(F)cc3)c2n1,15

# Test system: not listed separately
# Assay: Solubility in simulated intestinal fluid
# Type: physicochemical
# Settings: read-out: Stability
row,SMILES,solubility [µg/mL]
1,Fc1ccc(-c2noc(CCCNc3cnc4ccc(Cl)cc4c3)n2)c(Cl)c1,87

# Test system: not listed separately
# Assay: Cmax in rat at 10 mg/kg, po
# Type: ADME, organism-based
# Parameters: dose 10 mg/kg, route oral
# Settings: in vivo
row,SMILES,Cmax [ng/mL]
1,Fc1ccc(-c2noc(CCCNc3cnc4ccc(Cl)cc4c3)n2)c(Cl)c1,8400

# Test system: not listed separately
# Assay: AUC in rat at 10 mg/kg, po
# Type: ADME, organism-based, Plasma
# Parameters: dose 10 mg/kg, route oral
# Settings: plasma
row,SMILES,AUC [ng·h/mL]
1,Fc1ccc(-c2noc(CCCNc3cnc4ccc(Cl)cc4c3)n2)c(Cl)c1,43000

# Test system: not listed separately
# Assay: Oral bioavailability in rat at 10 mg/kg
# Type: ADME, organism-based
# Settings: in vivo
row,SMILES,bioavailability [%]
1,Fc1ccc(-c2noc(CCCNc3cnc4ccc(Cl)cc4c3)n2)c(Cl)c1,< 100

# Test system: not listed separately
# Assay: Half life in rat at 10 mg/kg, po
# Type: ADME, organism-based
# Parameters: dose 10 mg/kg, route oral
# Settings: in vivo
row,SMILES,half-life [h]
1,Fc1ccc(-c2noc(CCCNc3cnc4ccc(Cl)cc4c3)n2)c(Cl)c1,5.1
